Data taken from ChEMBL document CHEMBL4145525, “Machine learning prioritizes synthesis of primaquine ureidoamides with high antimalarial activity and attenuated cytotoxicity” (Eur J Med Chem, 2018).

Key:
Plasmodium falciparum = experiment: Antiplasmodial activity against erythrocytic stage of Plasmodium falciparum NF54 assessed as reduction in [3H]hypoxanthine incorporation after 48 hrs by liquid scintillation counting method; type: functional, organism-based
Summary of the method: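 Asexual blood-stage NF54 grown in hypoxanthine-free RPMI 1640 with HEPES, NaHCO3, neomycin and Albumax, using washed human A+ erythrocytes at 2.5% hematocrit and 0.3% parasitemia. Compounds were made as 10 mg/ml DMSO stocks and run as eleven 3-fold dilutions, 100 to 0.002 µg/ml. Incubation at 37 °C in 4% CO2, 3% O2, 93% N2. After 48 h, 0.5 µCi 3H-hypoxanthine was added for a further 24 h, then harvested and scintillation counted. IC50 by linear interpolation of sigmoidal curves; averages of 2–3 independent experiments.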

[1] = Selectivity index, ratio of IC50 for rat L6 cells to IC50 for erythrocytic stage of Plasmodium falciparum NF54; type: toxicity; conditions: read-out: Ratio IC50
Summary of the method: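 Ratio of the L6 cytotoxicity IC50 to the IC50 against P. falciparum NF54.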

L6 = experiment: Cytotoxicity against rat L6 cells assessed as reduction in cell viability after 70 hrs by Alamar blue assay; type: cell-based; conditions: L6, 70 h
Summary of the method: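 L6 rat skeletal myoblasts were plated at 4000 cells/well in RPMI 1640 with L-glutamine and 10% FBS. Eleven 3-fold drug dilutions, 100 to 0.002 µg/ml. After 70 h, Alamar Blue was added for 2 h and fluorescence read (ex 536 nm, em 588 nm). IC50 by linear interpolation from sigmoid dose-inhibition curves.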

| Structure (SMILES) | IC50 (Plasmodium falciparum) | selectivity ratio [1] | IC50 (L6) |
| --- | --- | --- | --- |
| COc1cc(NC(C)CCCNC(=O)NNC(=O)NC2CCCCC2)c2ncccc2c1 (stereo unspecified) | 46.3 µM | – | – |
| COc1cc(NC(C)CCCNC(=O)NNC(=O)NCCCCCO)c2ncccc2c1 (stereo unspecified) | 43.7 µM | – | – |
| COc1cc(NC(C)CCCNC(=O)NC2CCCC2)c2ncccc2c1 (stereo unspecified) | 65.9 µM | – | – |
| COc1cc(NC(C)CCCNC(=O)NCCNC(c2ccccc2)(c2ccccc2)c2ccccc2)c2ncccc2c1 (stereo unspecified) | 1.5 µM | > 114 | > 171 µM |
| COc1cc(NC(C)CCCNC(=O)NNC(=O)NC(CO)(CO)CO)c2ncccc2c1 (stereo unspecified) | 66.7 µM | – | – |
| COc1cc(NC(C)CCCNC(=O)NCc2ccncc2)c2ncccc2c1 (stereo unspecified) | 47.3 µM | – | – |
| COc1cc(NC(C)CCCNC(=O)NC(c2ccccc2)c2ccc(Cl)cc2)c2ncccc2c1 (stereo unspecified) | 4.3 µM | 32.6 | 140 µM |
| COc1ccc(/C(=N/NC(=O)NCCCC(C)Nc2cc(OC)cc3cccnc23)c2ccccc2)cc1 (stereo unspecified) | 4.1 µM | > 47.6 | > 195 µM |
| COc1cc(NC(C)CCCNC(=O)NCCCO)c2ncccc2c1 (stereo unspecified) | 52.4 µM | – | – |
| COc1cc(NC(C)CCCNC(=O)NNC(=O)NCCCC(C)Nc2cc(OC)cc3cccnc23)c2ncccc2c1 (stereo unspecified) | 3.7 µM | 20.7 | 76.6 µM |
| COc1cc(NC(C)CCCNC(=O)/C=C/c2ccc(OC)c(OC)c2)c2ncccc2c1 (stereo unspecified) | 11.9 µM | > 18.5 | > 220 µM |
| COc1cc(NC(C)CCCNC(=O)NCCCC(C)Nc2cc(OC)cc3cccnc23)c2ncccc2c1 (stereo unspecified) | 6.4 µM | > 28.1 | > 180 µM |
| COc1cc(NC(C)CCCNC(=O)NNC(=O)N(CCO)CCO)c2ncccc2c1 (stereo unspecified) | 41.4 µM | 4.3 | 178 µM |
| COc1cc(NC(C)CCCNC(=O)/C=C/c2ccc(Cl)cc2)c2ncccc2c1 (stereo unspecified) | 13.7 µM | 1.2 | 16.8 µM |
| COc1cc(NC(C)CCCNC(=O)NNC(=O)/C=C/c2cc(OC)c(OC)c(OC)c2)c2ncccc2c1 (stereo unspecified) | 4.5 µM | 30.7 | 138 µM |
| COc1cc(NC(C)CCCNC(=O)/C=C/c2cccc(C(F)(F)F)c2)c2ncccc2c1 (stereo unspecified) | 15.6 µM | 1 | 16.2 µM |
| COc1cc(NC(C)CCCNC(=O)/C=C/c2ccc3c(c2)OCO3)c2ncccc2c1 (stereo unspecified) | 22.1 µM | 1.3 | 29 µM |
| COc1cc(NC(C)CCCNC(=O)N(C2CCCCC2)C2CCCCC2)c2ncccc2c1 (stereo unspecified) | 8.1 µM | – | – |
| COc1cc(NC(C)CCCNC(=O)/C=C/c2cc(OC)c(OC)c(OC)c2)c2ncccc2c1 (stereo unspecified) | 8.1 µM | > 25.9 | > 210 µM |
| COc1cc(NC(C)CCCNC(=O)Nc2cc(C(F)(F)F)cc(C(F)(F)F)c2)c2ncccc2c1 (stereo unspecified) | 11.9 µM | 1.3 | 14.9 µM |
| COc1cc(NC(C)CCCNC(=O)/C=C/c2cc(C(F)(F)F)cc(C(F)(F)F)c2)c2ncccc2c1 (stereo unspecified) | 11.3 µM | 14 | 158 µM |
| COc1ccc(/C=C/C(=O)NCCCC(C)Nc2cc(OC)cc3cccnc23)cc1 (stereo unspecified) | 12.4 µM | > 19.4 | > 240 µM |
| COc1cc(NC(C)CCCNC(=O)NNC(=O)/C=C/c2cc(C(F)(F)F)cc(C(F)(F)F)c2)c2ncccc2c1 (stereo unspecified) | > 17.1 µM | – | > 170 µM |
| COc1cc(NC(C)CCCNC(=O)NCCO)c2ncccc2c1 (stereo unspecified) | 27.4 µM | – | – |
| COc1cc(NC(C)CCCNC(=O)NNC(=O)NC2CCCC2)c2ncccc2c1 (stereo unspecified) | 75.4 µM | – | – |
| COc1cc(NC(C)CCCNC(=O)/C=C/c2ccc(C(F)(F)F)cc2)c2ncccc2c1 (stereo unspecified) | 12.9 µM | 12.4 | 160 µM |
| COc1cc(NC(C)CCCNC(=O)Nc2ccc(Cl)c(C(F)(F)F)c2)c2ncccc2c1 (stereo unspecified) | 17.1 µM | – | – |
| COc1cc(NC(C)CCCNC(=O)NC2CCCCC2)c2ncccc2c1 (stereo unspecified) | 42.1 µM | – | – |

Further lines, with some results ahead:

| IC50 (Plasmodium falciparum) | Structure (SMILES) | selectivity ratio [1] | IC50 (L6) |
| --- | --- | --- | --- |
| 17.8 µM | COc1cc(NC(C)CCCNC(=O)NNC(=O)Nc2ccc(Br)cc2)c2ncccc2c1 (stereo unspecified) | 2.2 | 38.7 µM |
| 20.8 µM | COc1cc(NC(C)CCCNC(=O)NNC(=O)NOCc2ccccc2)c2ncccc2c1 (stereo unspecified) | – | – |
| 27.1 µM | COc1cc(NC(C)CCCNC(=O)NNC(=O)NCCc2ccccc2)c2ncccc2c1 (stereo unspecified) | – | – |
| 15.1 µM | COc1cc(NC(C)CCCNC(=O)/C=C/c2ccccc2)c2ncccc2c1 (stereo unspecified) | 1.2 | 18.5 µM |
| > 24.8 µM | COc1cc(NC(C)CCCNC(=O)/C(C)=C/c2ccccc2)c2ncccc2c1 (stereo unspecified) | – | > 250 µM |
| 11.8 µM | COc1cc(NC(C)CCCNC(=O)NNC(=O)Nc2cccc(C(F)(F)F)c2)c2ncccc2c1 (stereo unspecified) | 2.7 | 32.1 µM |
| > 19.7 µM | COc1cc(NC(C)CCCNC(=O)NNC(=O)/C=C/c2ccc(OC)c(OC)c2)c2ncccc2c1 (stereo unspecified) | < 1.9 | 37 µM |
| 10.3 µM | COc1cc(NC(C)CCCNC(=O)NNC(=O)Nc2ccc(C(F)(F)F)cc2)c2ncccc2c1 (stereo unspecified) | 1.4 | 14.9 µM |
| 14.9 µM | COc1cc(NC(C)CCCNC(=O)NNC(=O)Nc2cccc(Cl)c2)c2ncccc2c1 (stereo unspecified) | 3.9 | 58.6 µM |
| 10 µM | COc1cc(NC(C)CCCNC(=O)NNC(=O)N(C)C(c2ccccc2)c2ccccc2)c2ncccc2c1 (stereo unspecified) | 1 | 10.4 µM |
| 7.5 µM | COc1cc(NC(C)CCCNC(=O)NNC(=O)NC(c2ccccc2)c2ccc(Cl)cc2)c2ncccc2c1 (stereo unspecified) | 1.1 | 8.4 µM |
| 10.3 µM | COc1cc(NC(C)CCCNC(=O)NNC(=O)NC(c2ccccc2)c2ccccc2)c2ncccc2c1 (stereo unspecified) | – | – |
| 5.6 µM | COc1ccc(/C(=N/NC(=O)NNC(=O)NCCCC(C)Nc2cc(OC)cc3cccnc23)c2ccccc2)cc1 (stereo unspecified) | 2.9 | 16 µM |
| > 111 µM | COc1cc(NC(C)CCCNC(=O)NNC(=O)NCc2ccccc2)c2ncccc2c1 (stereo unspecified) | – | – |
| 13.2 µM | COc1cc(NC(C)CCCNC(=O)/C=C/c2ccccc2F)c2ncccc2c1 (stereo unspecified) | 0.3 | 3.5 µM |
| 58.8 µM | COc1cc(NC(C)CCCNC(=O)NNC(=O)NCCCO)c2ncccc2c1 (stereo unspecified) | – | – |
| > 19.4 µM | COc1cc(NC(C)CCCNC(=O)NNC(=O)/C=C/c2cccc(C(F)(F)F)c2)c2ncccc2c1 (stereo unspecified) | < 0.5 | 10.6 µM |
| 15.2 µM | COc1cc(NC(C)CCCNC(=O)NNC(=O)Nc2ccc(Cl)c(C(F)(F)F)c2)c2ncccc2c1 (stereo unspecified) | – | – |
| 20.4 µM | COc1cc(NC(C)CCCNC(=O)NNC(=O)/C=C/c2ccc3c(c2)OCO3)c2ncccc2c1 (stereo unspecified) | 0.8 | 15.5 µM |
| 22.2 µM | COc1ccc(/C=C/C(=O)NNC(=O)NCCCC(C)Nc2cc(OC)cc3cccnc23)cc1 (stereo unspecified) | 0.2 | 3.6 µM |
| 17.8 µM | COc1cc(NC(C)CCCNC(=O)NNC(=O)Nc2ccc(Cl)cc2)c2ncccc2c1 (stereo unspecified) | 5.2 | 91.9 µM |
| 17.2 µM | COc1cc(NC(C)CCCNC(=O)NNC(=O)/C=C/c2ccccc2)c2ncccc2c1 (stereo unspecified) | 0.8 | 13.9 µM |
| 24.2 µM | COc1cc(NC(C)CCCNC(=O)NNC(=O)/C=C/c2ccc(Cl)cc2)c2ncccc2c1 (stereo unspecified) | 0.3 | 7.3 µM |
| 22.9 µM | COc1cc(NC(C)CCCNC(=O)NNC(=O)/C(C)=C/c2ccccc2)c2ncccc2c1 (stereo unspecified) | 1.6 | 36.5 µM |
| > 19.4 µM | COc1cc(NC(C)CCCNC(=O)NNC(=O)/C=C/c2ccc(C(F)(F)F)cc2)c2ncccc2c1 (stereo unspecified) | < 1.5 | 28.3 µM |
| > 21.4 µM | COc1cc(NC(C)CCCNC(=O)NNC(=O)/C=C/c2ccccc2F)c2ncccc2c1 (stereo unspecified) | < 1.2 | 25.1 µM |
